# Assay results taken from ChEMBL document CHEMBL4665831, “Ultrapotent Inhibitor of Clostridioides difficile Growth, Which Suppresses Recurrence In Vivo” (J Med Chem, 2020).
# Tests used:
# Clostridioides difficile [1] = experiment: Antimicrobial activity against Clostridioides difficile NR-13432 isolate 6 assessed as reduction in microbial growth after 48 hrs by broth microdilution method; type: functional
# Procedure, shortened: (§1)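 Broth microdilution: a 0.5 McFarland suspension was diluted in brain heart infusion supplemented (BHIS) broth to ~5 × 10^5 CFU/mL. Agents were serially diluted and plates incubated anaerobically at 37°C for 48 h.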
# Clostridioides difficile [2] = experiment: Antimicrobial activity against Clostridioides difficile NR-32883 P2 assessed as reduction in microbial growth after 48 hrs by broth microdilution method; type: functional; procedure, shortened: as §1
# Escherichia coli = experiment: Antimicrobial activity against Escherichia coli JW55031 harboring TolC mutant assessed as reduction in microbial growth after 48 hrs by CLSI based broth microdilution method; type: functional
# Procedure, shortened: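 CLSI broth microdilution: strains were grown aerobically overnight on tryptone soy agar at 37°C. A 0.5 McFarland suspension was diluted to ~5 × 10^5 CFU/mL in cation-adjusted Mueller-Hinton broth (E. coli) or tryptone soy broth (enterococci), and agents were serially diluted.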
# Clostridioides difficile [3] = experiment: Potency index, ratio of vancomycin MIC to test compound MIC for antibacterial activity against Clostridioides difficile NR-32904 P30; type: functional
# Bacteroides fragilis = experiment: Antibacterial activity against Bacteroides fragilis HM-711 assessed as reduction in microbial growth after 48 hrs by broth microdilution method; type: organism-based
# Procedure, shortened: (§2)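 Gut commensal MICs by broth microdilution: a 0.5 McFarland suspension was diluted to ~5 × 10^5 CFU/mL in BHIS broth (Bacteroides) or MRS broth (Lactobacillus). Agents were serially diluted and incubated 48 h at 37°C. MIC was read by visual inspection of growth.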
# Phocaeicola dorei = experiment: Antibacterial activity against Bacteroides dorei HM-719 assessed as reduction in microbial growth after 48 hrs by broth microdilution method; type: organism-based; procedure, shortened: as §2
# Clostridioides difficile [4] = experiment: Antimicrobial activity against Clostridioides difficile ATCC 43255 assessed as drug resistance by measuring frequency of mutation at 20 times of MIC after 48 hrs; type: functional
# Clostridioides difficile [5] = experiment: Antibacterial activity against Clostridioides difficile ATCC 43255 infected in CDI mouse model assessed as survival rate at 50 mg/kg, po for 5 days and measured on day 21 relative to control; type: functional; settings: ATCC 43255, po, 504 h, time 21 day
# [6] = Selectivity ratio of MIC for antibacterial activity against Bacteroides fragilis HM-711 to antibacterial activity against Clostridioides difficile NR-13432 isolate 6; type: ADME
# [7] = Selectivity ratio of MIC for antibacterial activity against Bacteroides fragilis HM-711 to antibacterial activity against Clostridioides difficile NR-13435 isolate 9; type: ADME
# [8] = Selectivity ratio of MIC for antibacterial activity against Bacteroides fragilis HM-711 to antibacterial activity against Clostridioides difficile NR-32895 P19; type: ADME
# [9] = Selectivity ratio of MIC for antibacterial activity against Bacteroides fragilis HM-709 to antibacterial activity against Clostridioides difficile NR-32883 P2; type: ADME
# [10] = Selectivity ratio of MIC for antibacterial activity against Bacteroides dorei HM-719 to antibacterial activity against Clostridioides difficile ATCC 43255; type: ADME
smiles,measurement,setting,value
O=C(Nc1nnc(-c2cc(Cl)cc(Cl)c2)o1)c1ccc(SC(F)(F)F)cc1,MIC,Clostridioides difficile [1],0.07 µM
same,MIC,Clostridioides difficile [2],0.02 µM
same,MIC,Escherichia coli,9.2 µM
same,Ratio,Clostridioides difficile [3],2.5
same,MIC,Bacteroides fragilis,4.6 µM
same,MIC,Phocaeicola dorei,4.6 µM
same,Activity,Clostridioides difficile [4],<1.1 10^-9No_unit
same,survival at 50 mg/kg,Clostridioides difficile [5],100%
same,Selectivity ratio,[6],100
same,Selectivity ratio,[7],100
same,Selectivity ratio,[8],100
same,Selectivity ratio,[9],100
same,Selectivity ratio,[10],100
